This passage reports cytotoxicity results from ChEMBL document CHEMBL4513216, “Probing the Open Global Health Chemical Diversity Library for Multistage-Active Starting Points for Next-Generation Antimalarials” (ACS Infect Dis, 2020).

This series in a line: Toxicity liver stage against HepG2, at 10uM. The format is cell-based. Details: test concentration 10 uM, cell line HepG2-A16-CD81EGFP. The note with it: human, HepG2-A16-CD81EGFP cells; read-out: INHIBITION
The gist of the method:
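Uninfected HepG2-A16-CD81EGFP cells, 3 × 10^3 per well, 1536-well, plated on prespotted compound at 10 μM final, parasite-free screening media added to match infected plates; puromycin 10 μM positive, DMSO 0.5% negative; run in parallel with 48 h PbLuc assay at 37 °C, 5% CO2; viability by CellTiter-Glo luminescence, normalized to controls.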
`CCCC(O)CN1CC(C)(C)CN(C(=O)CCc2ccccc2)CC1=O` (stereo unspecified): the cytotoxicity at 10 µM is -15.4%.
Next, `CSCC[C@H](NC(=O)N1CCC(Cc2ccccc2)CC1)C(=O)O`: -1.55%; `O=C1CC(c2cccnc2)c2c(c(C(=O)O)cn2-c2ccc(Cl)cc2)N1` (stereo unspecified): -0.462%; `O=C(c1ccccc1F)N1CC(c2nc(-c3ccc[nH]c3=O)no2)C1`: 2.21%.
As to `O=C(c1ccco1)N1CCC(CSCc2ccco2)CC1`, the cytotoxicity at 10 µM was -6.49%.
As for `CN(C)C(=O)Cc1ccc(NC(=O)c2cn(C)nn2)cc1`, the cytotoxicity at 10 µM is -5.27%.
Next, `CCN1CC[C@]2(CN(C(=O)C3CCOCC3)C[C@H]2c2ccccc2)C1=O`: 8.58%; `O=S(=O)(C1CC1)N1CCn2c(Cn3cncn3)cnc2C1`: 12.2%.
Turning to `COCCN1C(=O)C2(CCC(C(=O)Nc3ccc(F)cc3)CC2)N=C1C` (stereo unspecified), the cytotoxicity at 10 µM is 9.7%.
In the case of `c1ccc(CNCC2Cn3nncc3CO2)nc1` (stereo unspecified), the cytotoxicity at 10 µM stood at 4.93%.
With `CCOCC1CC2(CCN(C(=O)C3CC=CC3)CC2)CO1` (stereo unspecified), the cytotoxicity at 10 µM was determined as 1.5%.
For `CN(C)c1nc(N2CCCC2)nc2c1CCN(C(=O)c1ccoc1)CC2`, the cytotoxicity at 10 µM came to 14.9%.
Under `CC(=O)N1CC[C@H]2C(=O)N(c3ccsc3)CCO[C@H]2C1` stands 4.47%.
Next, `COCCC1COC2(CCN(C(C)=O)CC2)C1` (stereo unspecified): 8.19%; `Cc1cc(C(=O)N2CCc3c(CN(C)C(C)C)n[nH]c3C2)[nH]n1`: -133%; `O=C(NCc1ccccc1)c1nn(C2CCS(=O)(=O)C2)c2c1CCCC2` (stereo unspecified): 5.92%.
As to `CC(C)OCCCNC(=O)c1c(-n2cnnn2)sc2c1CCCC2`, the cytotoxicity at 10 µM stood at 11.9%.
As to `CSc1ccc(C2CC(=O)Nc3c2c(=O)[nH]n3C(C)C)cc1` (stereo unspecified), the cytotoxicity at 10 µM is 6.71%.
Under `O=C(CCO)N1CCOC2(CCCN(C(=O)c3ccco3)C2)C1` (stereo unspecified) stands -11.7%.
In the case of `CN1CC(Oc2ccccc2)=NC(SCC(=O)Nc2ccccc2Cl)=N1`, the cytotoxicity at 10 µM was -9.19%.
For the molecule `Cc1nc(N2CCCC2)ncc1-c1cc(O)nc(N2CCN(C)CC2)n1`, the cytotoxicity at 10 µM was determined as 2.6%.
On to `CC(C)S(=O)(=O)N1CCN(C(=O)c2cnn(C)c2Cl)CC1`, for which the cytotoxicity at 10 µM was determined as 1.6%.
As for `c1cncc(CN2CCC(c3ccnc4nccn34)C2)c1` (stereo unspecified), the cytotoxicity at 10 µM is 5.78%.
Regarding `CC(C)CN1CCCC(c2nc(O)c3cc(F)ccc3n2)C1` (stereo unspecified), the cytotoxicity at 10 µM is 10.3%.
Next, `CN1CCC(NC(=O)c2cc(Br)cc(Cl)c2O)C1=O` (stereo unspecified): -5.79%; `CS(=O)(=O)N1CCCC(C(=O)N2CCOc3ccccc32)C1` (stereo unspecified): 0.421%; `COc1ccc2c(c1)CCCN2Cc1nc(C)c(C)o1`: 4.74%.
Next, `CC(C)(O)CN1CCN(C(=O)c2cccn2Cc2ccccc2)CC1`: -3.88%; `Cc1ccc(CNC(CN2CCN(C)CC2)c2ccccc2)cc1C` (stereo unspecified): -7.49%.
Under `Cc1ncc2c(n1)CN(Cc1cccc3c1OCCO3)CC2` stands -1.31%; under `CCc1ncc2c(n1)CN(Cc1ncc(C(C)(C)C)o1)CC2`, -15.9%.
As for `CCN(CC)C(=O)Nc1cccc(Oc2ccccn2)c1`, the cytotoxicity at 10 µM was 8.12%.
With `COCCOCC(=O)Nc1ccccc1F`, the cytotoxicity at 10 µM came to 14.7%.
Under `Cn1cc(C(O)CNC(=O)c2cc(Br)ccc2Cl)cn1` (stereo unspecified) stands 2.06%; under `Cc1nn(CCC#N)c(C)c1CCC(=O)N(C)Cc1ccsc1`, -3.57%.
Turning to `CC(C)Cc1nc(CSC2CCCN(c3cnn(C)c3)C2=O)no1` (stereo unspecified), the cytotoxicity at 10 µM worked out at 17.7%.
For `CN(C)CCn1ccc2cc(NC(=O)NCc3ccon3)ccc21`, the cytotoxicity at 10 µM was -2.51%.
On to `N#Cc1ccc(CNc2ncc(C#N)cc2Cl)cc1`, for which the cytotoxicity at 10 µM was found to be 17.7%.
`CN1CCN(c2cccc(Cl)c2CNCCS(C)(=O)=O)CC1`: the cytotoxicity at 10 µM is -0.641%.
With `Cc1ccc(S(=O)(=O)NC(=O)C2(c3ccc(F)cc3)CCC2)c(C)c1`, the cytotoxicity at 10 µM was -1.09%.
For the molecule `O=C(CN(CC(O)c1ccc(F)cc1)C1CC1)Nc1cccnc1` (stereo unspecified), the cytotoxicity at 10 µM is -4.19%.
As for `Cc1cc(N2CCc3c(ncn3C)C2)n2nc(C(F)(F)F)nc2n1`, the cytotoxicity at 10 µM came to 4.11%.
In the case of `CCS(=O)(=O)NC(CCSC)C(=O)Nc1ccccc1C` (stereo unspecified), the cytotoxicity at 10 µM is 1.06%.
Under `CN(C)CCC1CCN(c2cc(N3CCCC3CO)ncn2)CC1` (stereo unspecified) stands -6.27%; under `O=C(NCc1nccs1)N1CCOC(c2ccccc2Cl)C1` (stereo unspecified), -3.67%; under `Cc1cc(C(N)=O)ccc1NC(=O)c1nc(N2CCCC2)ncc1Cl`, -8.94%.
Take `Cc1ccc(-n2nnc(CC(=O)N3CCOCC3)c2C)cc1`: the cytotoxicity at 10 µM was -12.9%.
In the case of `COc1ccc(Cn2cc(C(=O)N(C)Cc3ccon3)nn2)cc1`, the cytotoxicity at 10 µM was 5.61%.
In the case of `N#Cc1ccccc1C(=O)N1C[C@@H](CN2CCCCC2)[C@@H](CO)C1`, the cytotoxicity at 10 µM is -0.165%.
Next, `Cc1cccc(-c2nc(N)nc3c2CN(C(=O)c2ccncn2)C3C)c1` (stereo unspecified): 4.65%.
Next, `Cc1ccc(CN2CCN(c3ncnc4[nH]cnc34)CC2CCO)cc1` (stereo unspecified): 28%.
Turning to `O=C(c1ccc(S(=O)(=O)NC2CCC2)cc1)N1CC[C@H]2CNC[C@H]21`, the cytotoxicity at 10 µM is -13.5%.
On to `COCC(=O)N1CCC(c2nccn2CC2CC2)CC1`, for which the cytotoxicity at 10 µM was -14.6%.
Consider `Cc1cc(C)c2nc(CN3CC[C@@H](O)C3)cc(O)c2c1`, for which the cytotoxicity at 10 µM was -6.23%.
`NC(=O)c1cccc(OCC(=O)NS(=O)(=O)c2ccc3c(c2)CCC3)c1`: the cytotoxicity at 10 µM is -6.22%.
For `COc1c(C2CCCN2Cc2csc(C(C)C)n2)c(C)nn1C` (stereo unspecified), the cytotoxicity at 10 µM was -1.53%.
In the case of `Cc1nc(CN2CCCN(CCOc3cccc(C#N)c3)CC2)no1`, the cytotoxicity at 10 µM is -5.85%.
Consider `CC(C)c1noc(C(C)N2CCN(CCO)CC2)n1` (stereo unspecified), for which the cytotoxicity at 10 µM is -2.26%.
Take `O=C1NCc2ccc(NC(=O)C3CCCN3c3nccs3)cc21` (stereo unspecified): the cytotoxicity at 10 µM was -6.02%.
Consider `Cc1cc(C)c(CNC(=O)C2CCCN(c3cnccn3)C2)c(=O)[nH]1` (stereo unspecified), for which the cytotoxicity at 10 µM is -13.7%.
Under `CN(Cc1ccc(F)cc1)C(=O)CN1CCOC(Cn2cncn2)C1` (stereo unspecified) stands -4.07%.
As to `CCN1CCN(CC(C)(O)c2cccc(C(F)(F)F)c2)CC1` (stereo unspecified), the cytotoxicity at 10 µM is -11.4%.
For `Cc1cccc(N2CCCC3(C2)CN(S(=O)(=O)C2CC2)CCO3)c1` (stereo unspecified), the cytotoxicity at 10 µM is 11%.
Turning to `Cc1nn(C)c(N(C)C)c1CNC1CCc2c(Cl)cccc21` (stereo unspecified), the cytotoxicity at 10 µM was -7.07%.
Take `Cn1cc(CN2CCC3(CC2)C(=O)Nc2ccccc23)cn1`: the cytotoxicity at 10 µM was determined as 0.134%.
Consider `COCC(=O)N1CCCn2c(CN3CCCCC3)nnc2C1`, for which the cytotoxicity at 10 µM was -15.8%.
Under `O=C(N1CCCC1)N1CC[C@H]2[C@H]1CCN2c1ncccn1` stands -1.19%; under `CCOCc1cnc2n1CCN(Cc1scnc1C)C2C` (stereo unspecified), 8.85%.
Regarding `O=C(CC1CC1)N1C[C@@H]2CCN(c3cccnc3)C[C@@H]2C1`, the cytotoxicity at 10 µM is 4.62%.
Consider `c1ccc(CN2CCOC3(COCCN(c4ncccn4)C3)C2)nc1` (stereo unspecified), for which the cytotoxicity at 10 µM is 8.28%.
Consider `CN(C)C(=O)[C@H]1C[C@H]2CN(S(=O)(=O)Cc3ccccc3)C[C@@H]1O2`, for which the cytotoxicity at 10 µM was determined as 4.81%.
